According to ChEMBL document CHEMBL4330127, “Discovery of Novel Pyruvate Dehydrogenase Kinase 4 Inhibitors for Potential Oral Treatment of Metabolic Diseases” (J Med Chem, 2019):

Key:
[1] = target: T1, [Pyruvate dehydrogenase (acetyl-transferring)] kinase isozyme 4, mitochondrial (Homo sapiens, UniProt Q16654); assay: Inhibition of PDK4 (unknown origin) at 10 uM relative to control
Target sequence in this assay (Q16654 whole entry, looked up): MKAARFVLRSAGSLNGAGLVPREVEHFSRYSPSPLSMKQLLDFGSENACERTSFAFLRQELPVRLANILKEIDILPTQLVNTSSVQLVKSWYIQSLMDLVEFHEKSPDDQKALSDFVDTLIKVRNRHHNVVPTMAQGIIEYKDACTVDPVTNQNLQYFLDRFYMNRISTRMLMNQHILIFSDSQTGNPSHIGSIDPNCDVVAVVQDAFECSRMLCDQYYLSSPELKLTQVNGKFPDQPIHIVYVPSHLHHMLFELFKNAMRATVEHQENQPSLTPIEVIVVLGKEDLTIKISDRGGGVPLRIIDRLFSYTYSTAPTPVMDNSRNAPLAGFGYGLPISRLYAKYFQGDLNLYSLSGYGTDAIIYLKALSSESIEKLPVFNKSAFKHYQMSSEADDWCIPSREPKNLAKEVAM

[2] = Metabolic stability in rat liver microsomes assessed as parent compound remaining after 30 mins by LC-MS/MS analysis; format: ADME, Microsome; details: read-out: Stability
[3] = Metabolic stability in human liver microsomes assessed as parent compound remaining at 1 uM after 30 mins by LC-MS/MS analysis
[4] = target: T1, [Pyruvate dehydrogenase (acetyl-transferring)] kinase isozyme 4, mitochondrial; assay: Inhibition of PDK4 (unknown origin)
Target sequence in this assay (Q16654 whole entry): as the sequence (Q16654 whole entry, looked up) above

[5] = target: T1, [Pyruvate dehydrogenase (acetyl-transferring)] kinase isozyme 4, mitochondrial; assay: Inhibition of PDK4 in HEK293T cells assessed as reduction in PDHE1alpha phosphorylation at Ser-300 residue by measuring phosphorylated PDHE1alpha level at 10 uM after 24 hrs by Western blot analysis; format: cell-based
Outline: (§1)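 HEK293T cells grown in high-glucose DMEM with 10% FBS at 37 °C, 5% CO2. Medium renewed after 24 h, then cells exposed to compound for 24 h and lysed. 20 μg protein per lane Western blotted with antibodies to phospho-PDHE1α Ser232, Ser293 and Ser300 and to total PDHE1α. Band intensity quantified relative to control; triplicate.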
Target sequence in this assay (Q16654 whole entry, looked up): as above

[6] = target: T1, [Pyruvate dehydrogenase (acetyl-transferring)] kinase isozyme 4, mitochondrial; assay: Inhibition of PDK4 in HEK293T cells assessed as reduction in PDHE1alpha phosphorylation at Ser-293 residue by measuring phosphorylated PDHE1alpha level at 10 uM after 24 hrs by Western blot analysis; format: cell-based
Outline: as §1
Target sequence in this assay (Q16654 whole entry, looked up): as above

[7] = target: T1, [Pyruvate dehydrogenase (acetyl-transferring)] kinase isozyme 4, mitochondrial; assay: Inhibition of PDK4 in HEK293T cells assessed as reduction in PDHE1alpha phosphorylation at Ser-232 residue by measuring phosphorylated PDHE1alpha level at 10 uM after 24 hrs by Western blot analysis; format: cell-based
Outline: as §1
Target sequence in this assay (Q16654 whole entry, looked up): as above

O=C1c2ccccc2C(=O)c2c(Br)cccc21
inhibition [1]: 37.8%

O=C1CC2(CCCC2)CC(=O)N1CCCCN1CCN(c2ncccn2)CC1 [BUSPIRONE]
remaining at 0.5 h [2]: 0.1% | remaining at 0.5 h, 1 µM [3]: 4%

CC(C)(C)OC(=O)N1CC=C(c2cccc3c2C(=O)c2ccccc2C3(O)C(F)(F)F)CC1 (stereo not given)
inhibition [1]: 17.3%

O=C1c2ccccc2C(=O)c2ccccc21
inhibition [1]: 40.7%

CC(C(=O)O)n1cc(-c2cccc3c2C(=O)c2ccccc2C3(O)C(F)(F)F)cn1 (stereo not given)
inhibition [1]: 47.2% | IC50 [4]: 143 nM

CC(C)(C)OC(=O)N1CCC(n2cc(-c3cccc4c3C(=O)c3ccccc3C4=O)cn2)CC1
inhibition [1]: 32.6%

O=C1c2ccccc2C(=O)c2c1cccc2-c1ccc(O)cc1
inhibition [1]: 35.9%

CCOC(=O)C(C)n1cc(-c2cccc3c2C(=O)c2ccccc2C3(O)C(F)(F)F)cn1 (stereo not given)
inhibition [1]: 36.9%

O=C1c2ccccc2C(=O)c2c1cccc2C1=CCN(C(=O)Nc2ccccc2)CC1
inhibition [1]: 32.6%

O=C1c2ccccc2C(=O)c2c1cccc2C1=CCN(C(=O)OCc2ccccc2)CC1
inhibition [1]: 41.6%

CC(C)(C)OC(=O)N1CCC(n2cc(-c3cccc4c3C(=O)c3ccccc3C4(O)C(F)(F)F)cn2)CC1 (stereo not given)
inhibition [1]: 32.1%

O=C1c2ccccc2C(=O)c2c1cccc2-c1cccnc1
inhibition [1]: 25.4%

CC(C(=O)O)n1cc(-c2cccc3c2C(=O)c2ccccc2C3=O)cn1 (stereo not given)
inhibition [1]: 45.9%

O=C1c2ccccc2C(O)(C(F)(F)F)c2cccc(C3=CCN(C(=O)OCc4ccccc4)CC3)c21 (stereo not given)
inhibition [1]: 34.1%

O=C1c2ccccc2C(=O)c2c1cccc2-c1cn[nH]c1
inhibition [1]: 32.9%

O=C1c2ccccc2C(O)(C(F)(F)F)c2cccc(C3=CCNCC3)c21 (stereo not given)
inhibition [1]: 29.7%

CC(C)(C)OC(=O)N1CC=C(c2cccc3c2C(=O)c2ccccc2C3=O)CC1
inhibition [1]: 53.4% | IC50 [4]: 600 nM

O=C1c2ccccc2C(=O)c2c1cccc2C1=CCNCC1
inhibition [1]: 35.6%

O=C1c2ccccc2C(=O)c2c1cccc2-c1cnn(C2CCCCO2)c1 (stereo not given)
inhibition [1]: 24.3%

O=C1c2ccccc2C(O)(C(F)(F)F)c2cccc(-c3cnn(C4CCNCC4)c3)c21 (stereo not given)
inhibition [1]: 30.2%

O=C(O)c1ccc(-c2cccc3c2C(=O)c2ccccc2C3=O)cc1
inhibition [1]: 30.4%

O=S(=O)(c1ccc(O)cc1O)N1Cc2cc(O)cc(O)c2C1
fold change (FC) [5]: 0.93 | fold change (FC) [6]: 0.98 | fold change (FC) [7]: 0.62 | inhibition [1]: 34.1%

CS(=O)(=O)N1CC=C(c2cccc3c2C(=O)c2ccccc2C3=O)CC1
inhibition [1]: 29.5%

CCOC(=O)C(C)n1cc(-c2cccc3c2C(=O)c2ccccc2C3=O)cn1 (stereo not given)
inhibition [1]: 29.4%
